Laboratory results: ChEMBL document CHEMBL1914324, “Discovery of novel spirocyclic inhibitors of fatty acid amide hydrolase (FAAH). Part 2. Discovery of 7-azaspiro[3.5]nonane urea PF-04862853, an orally efficacious inhibitor of fatty acid amide hydrolase (FAAH) for pain” (Bioorg Med Chem Lett, 2011)
Active and inactive are the calls of the source.

What was measured:
[1] = Clearance in rat CFA model at 3 mg/kg, po; type: ADME, organism-based; parameters: dose 3 mg/kg, route oral; conditions: in vivo
Method in brief: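 Rats in the CFA model screened at a single oral dose of 3 mpk. Plasma compound concentrations determined, including at 24 h. Clearance estimated from the 3 h and 24 h time points.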

[2] = Oral bioavailability in dog; type: ADME, organism-based, Canis lupus familiaris; conditions: in vivo
Rattus norvegicus [3] = experiment: Inhibition of FAAH in rat CFA model leukocytes assessed as residual activity using 3H-anandamide as substrate at 0.3 mg/kg, po after 4 hrs; type: functional, organism-based; parameters: dose 0.3 mg/kg
Method in brief: (§1)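 Rats with CFA-induced inflammatory pain dosed orally. Brain tissue and leukocytes collected 4 h post dose. Residual FAAH activity measured with 3H-anandamide as substrate. n = 4 animals/group. PK, biomarker and behavioural samples taken from the same animals.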

Salmonella typhimurium = experiment: Mutagenic activity in Salmonella Typhimurium by Ames test; type: toxicity, organism-based; conditions: salmonella enterica subsp. enterica serovar typhimurium
[4] = Half life in rat CFA model at 3 mg/kg, po; type: ADME, organism-based; parameters: dose 3 mg/kg, route oral; conditions: in vivo
[5] = target: T1, Fatty-acid amide hydrolase 1 (Homo sapiens) (UniProt O00519); experiment: Inhibition of FAAH in human brain membrane using rhodamine-tagged fluorophosphonate probe at 100 uM by competitive activity-based protein profiling method; type: cell membranes
T1 sequence (whole entry): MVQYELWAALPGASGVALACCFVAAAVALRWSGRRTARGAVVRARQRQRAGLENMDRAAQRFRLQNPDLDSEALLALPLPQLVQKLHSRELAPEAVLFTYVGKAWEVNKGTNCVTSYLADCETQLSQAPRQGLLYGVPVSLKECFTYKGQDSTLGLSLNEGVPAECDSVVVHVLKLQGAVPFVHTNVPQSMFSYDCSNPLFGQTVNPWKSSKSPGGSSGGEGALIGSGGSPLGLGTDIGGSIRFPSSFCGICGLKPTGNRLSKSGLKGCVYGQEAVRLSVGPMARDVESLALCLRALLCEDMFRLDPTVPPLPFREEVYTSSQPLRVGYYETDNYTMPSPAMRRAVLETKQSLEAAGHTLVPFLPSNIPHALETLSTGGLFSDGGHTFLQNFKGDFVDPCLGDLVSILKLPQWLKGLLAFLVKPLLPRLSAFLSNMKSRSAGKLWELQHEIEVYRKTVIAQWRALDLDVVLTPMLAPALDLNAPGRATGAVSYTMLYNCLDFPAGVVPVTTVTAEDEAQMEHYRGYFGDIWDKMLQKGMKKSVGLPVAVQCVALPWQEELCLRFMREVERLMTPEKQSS
Method in brief: (§2)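 Competitive activity-based protein profiling against >200 human serine hydrolases, FAAH included. Compound tested at 100 µM in human brain membrane and soluble liver proteomes. Residual hydrolase activity labelled with a rhodamine-tagged fluorophosphonate probe.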

Rattus norvegicus [6] = experiment: Inhibition of FAAH in rat CFA model at 3 mg/kg, po after 3 hrs; type: functional
Rattus norvegicus [7] = experiment: Inhibition of FAAH in rat CFA model brain isolates assessed as residual activity using 3H-anandamide as substrate at 0.3 mg/kg, po after 4 hrs; type: functional, organism-based; parameters: dose 0.3 mg/kg; method in brief: as §1
[8] = target: T2, Voltage-gated inwardly rectifying potassium channel KCNH2 (Homo sapiens, UniProt Q12809); experiment: Displacement of dofetilide from ERG
[9] = Plasma concentration in rat CFA model at 3 mg/kg, po after 4 hrs; type: ADME, organism-based; parameters: dose 3 mg/kg, route oral
Method in brief: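 CFA rats given compound orally; plasma sampled 4 h post dose. Compound levels determined by LC/MS. n = 4 animals/group.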

[10] = target: T3, Fatty-acid amide hydrolase 1 (Rattus norvegicus) (UniProt P97612); experiment: Ratio of Kinact to Ki for rat FAAH activity
T3 sequence (whole entry): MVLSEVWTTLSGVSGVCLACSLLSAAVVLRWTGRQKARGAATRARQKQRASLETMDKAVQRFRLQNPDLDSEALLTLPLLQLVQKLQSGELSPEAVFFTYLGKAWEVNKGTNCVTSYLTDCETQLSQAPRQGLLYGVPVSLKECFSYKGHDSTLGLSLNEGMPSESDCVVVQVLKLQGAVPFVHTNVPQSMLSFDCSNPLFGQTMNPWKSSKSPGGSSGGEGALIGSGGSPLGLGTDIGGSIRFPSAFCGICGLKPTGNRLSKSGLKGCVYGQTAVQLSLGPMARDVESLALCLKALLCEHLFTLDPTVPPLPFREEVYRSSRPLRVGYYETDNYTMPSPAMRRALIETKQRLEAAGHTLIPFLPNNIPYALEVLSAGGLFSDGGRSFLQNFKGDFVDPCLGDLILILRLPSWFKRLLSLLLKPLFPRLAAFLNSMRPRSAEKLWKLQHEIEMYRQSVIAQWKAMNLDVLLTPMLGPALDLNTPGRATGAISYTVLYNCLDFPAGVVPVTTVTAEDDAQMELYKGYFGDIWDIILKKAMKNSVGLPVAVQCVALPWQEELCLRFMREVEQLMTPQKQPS
Method in brief: (§3)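 kinact/Ki determined against human and rat FAAH. Each value is the average of at least two independent determinations.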

[11] = Half life in dog; type: ADME, organism-based, Canis lupus familiaris; conditions: in vivo
[12] = Inhibition of cytochrome P450; type: ADME
Rattus norvegicus [13] = organism: Rattus norvegicus; experiment: Antiinflammatory activity against rat CFA model assessed as minimum effective dose after 4 hrs; type: functional; conditions: read-out: MED
Method in brief: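 CFA inflammatory pain model in rats given compound orally. Paw withdrawal threshold assessed with von Frey filaments 4 h post dose. N = 8 animals/group; significance versus vehicle by ANOVA/Dunnett's (p <0.05). Minimum efficacious dose defined as exposure giving >95% FAAH inhibition.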

[14] = Volume of distribution at steady state in dog; type: ADME, organism-based, Canis lupus familiaris; conditions: in vivo, read-out: Vdss
[15] = Clearance in dog; type: ADME, organism-based, Canis lupus familiaris; conditions: in vivo
[16] = Genotoxicity in micronucleus
[17] = Oral bioavailability in rat CFA model at 3 mg/kg; type: ADME, organism-based; conditions: in vivo
[18] = target: T2, Voltage-gated inwardly rectifying potassium channel KCNH2; experiment: Inhibition of human ERG
Rattus norvegicus [19] = experiment: Inhibition of FAAH in orally dosed rat CFA model assessed as elevation of […]anandamide concentration in plasma after 4 hrs; type: functional, organism-based
[20] = target: T1, Fatty-acid amide hydrolase 1 (Homo sapiens); experiment: Inhibition of FAAH in human liver proteomes using rhodamine-tagged fluorophosphonate probe at 100 uM by competitive activity-based protein profiling method; method in brief: as §2
[21] = target: T1, Fatty-acid amide hydrolase 1 (Homo sapiens); experiment: Ratio of Kinact to Ki for human FAAH activity; method in brief: as §3
Rattus norvegicus [22] = experiment: Volume of distribution at steady state in rat CFA model at 3 mg/kg, po; type: ADME, organism-based; parameters: dose 3 mg/kg, route oral; conditions: in vivo
Rattus norvegicus [23] = experiment: Inhibition of FAAH in orally dosed rat CFA model assessed as elevation of […]anandamide concentration in brain after 4 hrs; type: functional, organism-based

T2 sequence (Q12809 whole entry): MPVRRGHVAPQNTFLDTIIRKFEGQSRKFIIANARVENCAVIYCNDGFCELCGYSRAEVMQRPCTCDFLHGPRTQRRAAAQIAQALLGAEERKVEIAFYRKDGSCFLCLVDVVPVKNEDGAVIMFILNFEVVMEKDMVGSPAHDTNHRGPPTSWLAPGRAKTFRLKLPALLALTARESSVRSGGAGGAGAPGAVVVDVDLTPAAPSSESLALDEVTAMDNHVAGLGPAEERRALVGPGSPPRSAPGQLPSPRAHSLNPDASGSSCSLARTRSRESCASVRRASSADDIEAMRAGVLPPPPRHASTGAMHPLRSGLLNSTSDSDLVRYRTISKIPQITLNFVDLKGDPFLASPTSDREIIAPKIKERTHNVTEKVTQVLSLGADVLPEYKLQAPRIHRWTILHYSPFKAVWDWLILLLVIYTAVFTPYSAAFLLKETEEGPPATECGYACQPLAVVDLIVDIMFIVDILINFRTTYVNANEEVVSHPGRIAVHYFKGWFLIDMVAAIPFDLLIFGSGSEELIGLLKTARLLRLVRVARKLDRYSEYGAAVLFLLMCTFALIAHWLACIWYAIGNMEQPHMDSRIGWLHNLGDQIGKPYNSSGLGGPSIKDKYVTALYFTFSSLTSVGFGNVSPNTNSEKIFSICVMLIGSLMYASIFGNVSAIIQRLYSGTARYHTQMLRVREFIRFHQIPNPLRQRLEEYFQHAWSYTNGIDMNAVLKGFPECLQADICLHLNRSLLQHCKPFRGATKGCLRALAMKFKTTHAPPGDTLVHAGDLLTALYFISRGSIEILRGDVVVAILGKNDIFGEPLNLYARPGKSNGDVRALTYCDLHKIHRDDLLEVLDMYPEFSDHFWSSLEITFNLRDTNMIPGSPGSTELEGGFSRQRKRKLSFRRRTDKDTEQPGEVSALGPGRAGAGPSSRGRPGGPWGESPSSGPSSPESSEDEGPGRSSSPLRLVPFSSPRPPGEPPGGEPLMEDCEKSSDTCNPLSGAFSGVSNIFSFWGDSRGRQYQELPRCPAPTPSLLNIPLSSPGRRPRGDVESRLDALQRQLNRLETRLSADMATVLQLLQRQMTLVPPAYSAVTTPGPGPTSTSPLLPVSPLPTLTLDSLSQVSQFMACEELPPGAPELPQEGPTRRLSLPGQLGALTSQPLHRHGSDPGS

CL/F [1]: 8.5 mL/min/kg
bioavailability [2]: 33%
half-life [4]: 7.1 h
inhibition [5]: Active
concentration at 4 h [9]: 459 nM
Ratio [10]: 5820 M⁻¹ s⁻¹
half-life [11]: 7.8 h
inhibition (INH) [12]: Not Active
Vd [14]: 5 L/kg
clearance [15]: 11.1 mL/min/kg
bioavailability [17]: 53%
inhibition [20]: Active
Ratio [21]: 4190 M⁻¹ s⁻¹
Vdss (Rattus norvegicus [22]): 3.4 L/kg
SMILES: Cc1noc(NC(=O)N2CCC3(CC2)CC(c2ccc(F)c(Cl)c2)C3)c1C
inhibition (Rattus norvegicus [3]): Active
Activity (Salmonella typhimurium): Non-toxic
activity call (active/not active) (Rattus norvegicus [6]): Active
minimal effective dose (Rattus norvegicus [6]; read-out: MED): 0.3 mg/kg
inhibition (Rattus norvegicus [7]): Active
inhibition (INH) [8]: Not Active
minimal effective dose (Rattus norvegicus [13]): 0.3 mg/kg
Activity [16]: Non-toxic
inhibition (INH) [18]: Not Active
inhibition (Rattus norvegicus [19]): Dose-dependent effect
inhibition (Rattus norvegicus [23]): Dose-dependent effect
